# Shown are actives, neighbours in structure and some others; about 3.5% of the full set was active somewhere.
# MrgX1 antagonist = antagonists of human MrgX1 receptor, primary screen, HEK293 cells, Fluo-4 calcium flux. Mas-related G-protein coupled receptor member X1 (Homo sapiens), Q96LB2. BAM8-22 antagonism; hits give low values. B-score at 10 µM. 310,000 tested, 1.3% active;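 active means calcium-response B-score plate-corrected more than 3 library SD below zero, starting fluorescence within 5 deviations, no agonist response on first addition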;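 further: peak minus trough fluorescence over baseline after final BAM8-22 challenge near maximal dose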
# Target sequence (Q96LB2 whole entry, looked up): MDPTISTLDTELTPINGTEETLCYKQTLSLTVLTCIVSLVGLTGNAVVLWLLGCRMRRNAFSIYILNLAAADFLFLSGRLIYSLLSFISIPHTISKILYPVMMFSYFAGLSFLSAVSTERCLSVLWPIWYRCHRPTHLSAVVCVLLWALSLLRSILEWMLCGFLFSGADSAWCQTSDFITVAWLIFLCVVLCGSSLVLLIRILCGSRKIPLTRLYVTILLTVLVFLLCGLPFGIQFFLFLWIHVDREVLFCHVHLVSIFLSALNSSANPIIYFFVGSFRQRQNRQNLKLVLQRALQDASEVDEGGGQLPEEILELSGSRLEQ
# RGS4 act = RGS4 potentiators or activators, primary screen, cell-based, HEK293 M3R inducible RGS4, calcium flux. carbachol calcium flux Fluo4; hits give low values. B-score at 10 µM. 310,000 tested, 0.92% active;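 active means B-score of the integrated calcium signal more than 4 SD below the library mean, with starting fluorescence not abnormally high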;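 further: negative B-score means reduced calcium response which marks RGS4 activation or potentiation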
#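 Reagent: ECmax carbachol challenge; Test system: M3R-expressing HEK293 line, RGS4 induced by doxycycline; Schedule: overnight RGS4 induction, 30 min dye load 37 °C, 20 min compound RT; Detection: calcium dye Fluo4 fluorescence; Read-out: Agonist-evoked peak-minus-minimum fluorescence over baseline, integrated ratio, B score.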
# MrgX1 PAM = positive allosteric modulators of MrgX1, primary screen, HEK293 cells, Fluo-4 calcium flux; FDSS; hits give high values; B-score at 10 µM; 310,000 tested, 0.63% active; AID 588675, 2011;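 active means plate-corrected calcium response at least 3 library SD above typical, normal starting fluorescence, not activating the receptor alone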;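 further: compound read alongside a low EC10 to EC30 dose of BAM8-22 agonist; peak minus trough fluorescence over baseline measured at the second addition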
# MrgX1 ag = agonists of human MrgX1 receptor, primary screen, HEK293 cells, Fluo-4 calcium flux; Fluo-4 calcium fluorescence, agonist mode; hits give high values; B-score at 10 µM; 310,000 tested, 0.44% active; AID 588627, 2011;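 active means calcium response B-score plate-corrected fluorescence ratio at least 3 library SD, with starting fluorescence B-score inside 5 SD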
#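 Assay system: MrgX1-expressing HEK293 cells / Amount: fifteen thousand cells per well / Doses: test compound in the initial addition of three / Timing: cells plated overnight, dye loaded 0.5 h 37 °C, 0.5 h room temperature / Technique: kinetic calcium dye fluorescence, Fluo-4 NW / Control set: positive and negative controls per plate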
# RGS4 inh = RGS4 inhibitors, primary screen, cell-based, HEK293 M3R inducible RGS4, calcium flux; Regulator of G-protein signaling 4 (Homo sapiens), P49798; B-score at 10 µM; AID 463165, 2010; Fluo-4 calcium flux; hits give high values; triggered by carbachol at its EC20; 310,000 tested, 0.45% active;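 active means B-score, a plate-corrected calcium signal, over three deviations above library mean, with baseline fluorescence within five deviations of library mean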;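 further: RGS4 expression induced by doxycycline in cells with stable M3 receptor; B-score is computed from the integrated fluorescence ratio over baseline after carbachol; higher B-score means a larger calcium signal and so more RGS4 inhibition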
# Target sequence (P49798 whole entry, looked up): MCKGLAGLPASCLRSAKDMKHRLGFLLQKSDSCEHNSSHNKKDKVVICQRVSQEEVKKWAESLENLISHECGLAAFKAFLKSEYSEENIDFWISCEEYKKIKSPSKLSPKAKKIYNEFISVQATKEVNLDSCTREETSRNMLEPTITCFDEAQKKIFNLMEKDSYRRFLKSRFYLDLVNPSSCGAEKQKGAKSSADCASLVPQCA
# MrgX1 antag conf = MrgX1 receptor antagonists, duplicate retest, confirmation, HEK293 cells, Fluo-4 calcium flux | shares compounds with MrgX1 antagonist | remaining BAM8-22 calcium response % of control (hits give low values), % at 10 µM | BAM8-22 calcium flux; hits give low values | AID 602420, 2012 | 2,300 tested, 19% active;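 active means remaining agonist calcium response no higher than 100% minus 3 SD of agonist-only control wells, with starting fluorescence near control levels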;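 further: agonist BAM8-22 given at a near maximal EC90 to ECmax level; peak minus minimum fluorescence divided by baseline after agonist addition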
# HEK293 Ca flux = nonspecific calcium signal in parental HEK293, confirmation, counter-screen for MrgX1 antagonist project, parental HEK293 cells, Fluo-4 calcium flux | shares compounds with MrgX1 antagonist | Fluo-4 calcium fluorescence, FDSS | fluorescence ratio F(max-min)/F0 at 10 µM | 4,000 tested, 2% active;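 active means duplicate-averaged calcium fluorescence ratio at least three times the standard deviation of buffer wells, a nonspecific response in parental cells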
# HEK293 Ca counter = calcium response in parental HEK293 cells, primary screen, counter-screen for MrgX1 allosteric activator project, cell-based, Fluo-4 calcium flux, duplicate | fluorescence ratio F(max-min)/F0 at 10 µM | 4,000 tested, 0.4% active | shares compounds with MrgX1 antagonist | Fluo-4 fluorescence ratio; hits give high values;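 active means calcium fluorescence ratio, averaged over duplicates, at least 3 SD of the buffer-well ratio, meaning a nonspecific response in receptor-free cells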;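 further: untransfected parental HEK293 lacking MrgX1 used as counterscreen for MrgX1 allosteric activators; fluorescence change taken during the second addition on a kinetic imager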
# HEK293 Ca cntr2 = calcium response in parental HEK293 cells, primary screen, counter-screen for MrgX1 agonist project, cell-based, Fluo-4 calcium flux, duplicate, agonist mode. shares compounds with MrgX1 antagonist. Fluo-4 calcium fluorescence (FDSS); hits give high values. fluorescence ratio F(max-min)/F0 at 10 µM. 4,000 tested, 8.7% active. AID 624115, 2012;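 active means calcium fluorescence ratio at least three times the spread of buffer wells, meaning a non-specific response in parental cells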
# * marks the source's active call; other numbers are inactive results; i = inactive; / = no result shown.
SMILES,MrgX1 antagonist,RGS4 act,MrgX1 PAM,MrgX1 ag,RGS4 inh,MrgX1 antag conf,HEK293 Ca flux,HEK293 Ca counter,HEK293 Ca cntr2
Cc1ccc(S(=O)(=O)Cn2nnnc2C(C(C)C)N2CCSCC2)cc1 (stereo not given),i,i,i,i,i,/,/,/,/
COc1ccc(C(c2c(O)nc(SC)n(C)c2=O)c2c(O)nc(SC)n(C)c2=O)cc1O,-7.3*,i,i,i,i,i,i,i,i
CC(=O)c1cccc(NC(=O)c2ccc(CN3CCc4ccccc4C3)cc2)c1,i,i,i,i,i,/,/,/,/
COc1ccc(NC(=O)CN(C)C(=O)CSc2ccc3c(c2)OCCO3)cc1,-5.2*,i,i,i,i,i,i,i,i
O=C(Nc1ccc(N2C(=O)C3C4C=CC(C4)C3C2=O)cc1)Nc1nncs1 (stereo not given),-4.6*,i,i,i,i,i,i,i,i
COCc1cc(=O)[nH]c(=S)[nH]1,-7.1*,i,i,i,i,i,i,i,i
C=CCn1c(SCC(=O)Nc2ccc(OC)cc2)nc2c([nH]c3ccccc32)c1=O,i,i,i,i,i,/,/,/,/
O=C(Nc1cccc(C(=O)O)c1)/C(=C\c1ccccc1)NC(=O)c1cccc2ccccc12,i,i,i,i,i,/,/,/,/
COc1ccc2c(c1)c(C(C)=O)c(C)n2-c1ccccc1OC,i,i,i,i,i,/,/,/,/
CCOC(=O)C1(Cc2ccccc2C(F)(F)F)CCN(CCCn2cccn2)CC1,i,i,i,i,i,/,/,/,/
CS(=O)(=O)Oc1ccc(/C=N/NC(=O)c2ccncc2)cc1,i,i,i,i,i,/,/,/,/
COc1ccc(/C(CC2OC(=O)c3ccccc32)=N\NC(N)=O)cc1 (stereo not given),i,i,i,i,i,/,/,/,/
Cc1ccc(NS(=O)(=O)c2ccc(N3C(=O)CCC3=O)cc2)cc1,-5.4*,i,i,i,i,i,i,i,i
Cc1cccc(NC(=O)c2cc(NC(=O)c3ccco3)ccc2Cl)n1,-4.7*,/,i,i,/,85%*,i,i,i
O=C(NCc1cn2ccsc2n1)c1cccc(C(F)(F)F)c1,i,i,i,i,i,/,/,/,/
CCOc1ccc(N(CC(=O)NC2CCCC2)S(=O)(=O)c2c(C)noc2C)cc1,-4.8*,i,i,i,i,65%*,i,i,i
CN(C)c1ccc(NC(=O)C[n+]2ccccc2)cc1,i,i,i,i,i,/,/,/,/
CCN(CC(=O)NCc1ccc(F)cc1)C(=O)c1ccc(COc2ccccc2)cc1,i,i,i,i,i,/,/,/,/
CCN(c1ccccc1)c1cc(C)nc2ncnn12,-6.6*,i,i,i,i,i,i,i,i
CC1CCN(C(=O)c2cc(F)c(F)cc2Cl)CC1,-5.2*,i,i,i,i,i,i,i,i
CCCOc1ccc(-c2nc[nH]c2[N+](=O)[O-])cc1,i,i,i,i,i,/,/,/,/
